Source: ChEMBL document CHEMBL3271933, “Inhibitors of hepatic mixed function oxidase. 3. Inhibition of hepatic microsomal aniline hydroxylase and aminopyrine demethylase by 2,6- and 2,4-dihydroxyphenyl alkyl ketones and related compounds” (J Med Chem, 1977)
Where a name gives a salt, the structure may show the parent alone. Active and inactive are the calls of the source. The rule behind the calls is not given here.

Target: not listed separately
Test: Inhibition of aniline hydroxylase activity of mixed function oxidase system in Wistar rat liver microsomes assessed as conversion of aniline to p-aminophenol after 10 mins
Details: read-out: I50

| IC50 [µM] | SMILES |
| --- | --- |
| 700 | CC(=O)c1ccc(O)cc1O |
| 750 | CCC(=O)c1ccc(O)cc1O |
| 290 | CCCC(C(=O)OCCN(CC)CC)(c1ccccc1)c1ccccc1 [PROADIFEN HYDROCHLORIDE] |
| 1400 | O=Cc1ccc(O)cc1O |
| 390 | CC(=O)c1ccccc1O |
| 200 | O=Cc1c(O)cccc1O |
| 210 | CC(=O)c1c(O)cccc1O |
| 200 | COc1cccc(O)c1C(C)=O |
| 190 | CC(=O)c1c(O)cccc1OCc1ccccc1 |

| SMILES | IC50 [µM] |
| --- | --- |
| CCCCOCCOCCOCc1cc2c(cc1CCC)OCO2 [PIPERONYL BUTOXIDE] | 420 |

Target: not listed separately
Test: Inhibition of aminopyrine demethylase activity of mixed function oxidase system in Wistar rat liver microsomes assessed as conversion of aminopyrine to 4-aminoantipyrine after 20 mins
Details: read-out: I50
In short: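 Microsomes from phenobarbitone-pretreated male Wistar rats, with the same NADPH-generating cofactors. Incubation in 3.0 mL containing aminopyrine 1.5 μmol and 5.6 mg protein in pH 7.4 phosphate, 20 min. 4-Aminoantipyrine formed was assayed. Benzyl ethers added in DMSO; other inhibitors usually in water. I50 taken from 5–7 inhibitor levels, means of duplicates.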

| IC50 [µM] | SMILES |
| --- | --- |
| 520 | CC(=O)c1ccc(O)cc1O |
| 160 | CCC(=O)c1ccc(O)cc1O |
| 6 | CCCC(C(=O)OCCN(CC)CC)(c1ccccc1)c1ccccc1 [PROADIFEN HYDROCHLORIDE] |
| 1100 | O=Cc1ccc(O)cc1O |
| 320 | CC(=O)c1ccccc1O |
| 650 | O=Cc1c(O)cccc1O |
| 140 | CC(=O)c1c(O)cccc1O |
| 90 | COc1cccc(O)c1C(C)=O |
| 80 | CC(=O)c1c(O)cccc1OCc1ccccc1 |
| 170 | CCC(=O)c1ccc(OC)cc1O |

| SMILES | IC50 [µM] |
| --- | --- |
| CCCCOCCOCCOCc1cc2c(cc1CCC)OCO2 [PIPERONYL BUTOXIDE] | 420 |

Organism: Rattus norvegicus
Test: Inhibition of aniline hydroxylase activity of mixed function oxidase system in Wistar rat liver microsomes assessed as conversion of aniline to p-aminophenol at 10^-3 M after 10 mins
Details: not given

| inhibition | SMILES |
| --- | --- |
| inactive | CCC(=O)c1ccc(OC)cc1O |

Tested on: Mus musculus
Test: In vivo inhibition of mixed function oxidase system in mouse assessed as increase in zoxazolamine-induced paralysis time at 100 mg/kg, ip pretreated for 10 mins followed by zoxazolamine-challenge relative to control
Design: scale not given: the % may be the effect or the level left
Details: route intraperitoneal

| SMILES | Activity [%] |
| --- | --- |
| CC(=O)c1ccc(O)cc1O | 77 |
| CC(=O)c1c(O)cccc1O | 164 |
| CC(=O)c1c(O)cccc1OCc1ccccc1 | 156 |

Tested on: Mus musculus
Test: In vivo inhibition of mixed function oxidase system in mouse assessed as prolongation of hexobarbital-induced sleeping time at 100 mg/kg, ip pretreated for 10 mins followed by hexobarbital-challenge relative to control
Design: scale not given: the % may be the effect or the level left
Details: route intraperitoneal

| SMILES | Activity [%] |
| --- | --- |
| CC(=O)c1ccc(O)cc1O | 127 |
| CC(=O)c1c(O)cccc1O | 190 |
| COc1cccc(O)c1C(C)=O | 233 |
| CC(=O)c1c(O)cccc1OCc1ccccc1 | 170 |
